Experimental data reported in PMC10639087 (Science signaling, 2023).

What was measured:
[1] = biological target: T1, LSM12 (like-Sm protein 12) (Homo sapiens, UniProt Q3MHD2); test: biolayer interferometry, biotinylated protein on streptavidin sensor; assay type: binding
Summary of the method: (§1)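 Recombinant human protein, expressed in E. coli BL21 Star (DE3) as an N-terminal 6xHis-GST-TEV fusion, was biotinylated (NHS-LC-biotin) and moved into 110 mM KCl, 10 mM NaCl, 20 mM Hepes pH 7.2 with 1% BSA. SAX sensors were equilibrated 30 s, loaded with 70 nM bait for 15 s, and re-equilibrated 60 s. They were exposed to NAADP (1:2 serial dilutions, 500 to 15.6 nM), then dissociated 210 to 300 s.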

[2] = biological target: T2, JPT2 (Jupiter microtubule-associated homolog 2) (Homo sapiens, UniProt Q9H910); test: as above; assay type: binding
T2 sequence (Q9H910 1-190): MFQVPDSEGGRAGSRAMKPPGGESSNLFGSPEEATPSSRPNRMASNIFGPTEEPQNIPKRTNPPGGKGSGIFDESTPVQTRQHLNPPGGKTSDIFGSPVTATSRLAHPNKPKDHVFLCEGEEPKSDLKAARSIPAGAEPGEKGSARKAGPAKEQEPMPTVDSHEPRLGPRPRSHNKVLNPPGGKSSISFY
Summary of the method: as §1

[3] = biological target: T1, LSM12 (like-Sm protein 12); test: […]-NAADP displacement, PVDF filter binding
[4] = biological target: T2, JPT2 (Jupiter microtubule-associated homolog 2); test: […]-NAADP displacement, PVDF filter binding

T1 sequence (Q3MHD2 whole entry, the tested form may be a part): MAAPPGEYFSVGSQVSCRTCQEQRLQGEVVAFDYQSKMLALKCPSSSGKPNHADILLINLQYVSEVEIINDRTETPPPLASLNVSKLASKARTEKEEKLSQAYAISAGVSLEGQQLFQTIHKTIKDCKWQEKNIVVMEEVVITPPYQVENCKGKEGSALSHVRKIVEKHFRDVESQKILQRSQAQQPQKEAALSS

Kd [1] | Kd [2] | IC50 [3] | IC50 [4] | Compound
2.03 ± 0.41 nM | 5.71 ± 1.8 nM | 0.703 ± 0.1 nM | 1.09 ± 0.1 nM | Nc1ncnc2c1ncn2[C@@H]1O[C@H](COP(=O)(O)OP(=O)(O)OC[C@H]2O[C@@H]([n+]3cccc(C(=O)O)c3)[C@H](O)[C@@H]2O)[C@@H](O)[C@H]1OP(=O)(O)O [NAADP]
126 ± 35.6 nM | 52.9 ± 8.6 nM | 40.3 ± 25 nM | 15.9 ± 4 nM | NC(=O)c1ccc[n+]([C@@H]2O[C@H](COP(=O)(O)OP(=O)(O)OC[C@H]3O[C@@H](n4cnc5c(N)ncnc54)[C@H](OP(=O)(O)O)[C@@H]3O)[C@@H](O)[C@H]2O)c1 [NADP]
